{"source": "paper PMC9071996", "about": "(RSC Advances, 2019)", "key": {"MDA-MB-231 cells [1]": {"test_system": "MDA-MB-231 cells", "experiment": "Cell cycle assay", "assay_type": "cell-based, human", "conditions": "72 h, control 56.86%", "procedure,_shortened": "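Test compound applied to MDA-MB-231 cells at 2.5, 5 and 10 μM for 72 h. Cells stained with propidium iodide, and DNA content measured by flow cytometry. Percentages of cells in each cell-cycle phase were calculated against an untreated control.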"}, "MDA-MB-231 cells [2]": {"test_system": "MDA-MB-231 cells", "experiment": "Annexin V-APC/7-AAD apoptosis assay", "assay_type": "cell-based, human", "conditions": "72 h, control 1.98%", "procedure,_shortened": "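MDA-MB-231 cells exposed to test compound at 2.5, 5 or 10 μM for 72 h, with untreated cells as control. Cells then double-stained with Annexin V-APC and 7-AAD and analysed by flow cytometry. Annexin V+/7-AAD− cells scored as early apoptotic. 7-AAD-positive Annexin V+ cells scored as late apoptotic. Results shown as dot-plot quadrants and a histogram.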"}, "MDA-MB-231 cells [3]": {"test_system": "MDA-MB-231 cells", "experiment": "MTS cytotoxicity assay, MDA-MB-231", "assay_type": "cell-based", "conditions": "Homo sapiens, MDA-MB-231, 72 h, read-out: IC50 (μM) MBA-MD-231", "procedure,_shortened": "(§1)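 MTS viability assay in A549, MDA-MB-231 and RPMI-8226 human cancer cells. All compounds were first screened at 10 and 50 μM. Compounds that crossed a set viability threshold in this screen went on to IC50 determination.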"}, "A549 cells": {"test_system": "A549 cells", "experiment": "MTS cytotoxicity assay, A549", "assay_type": "cell-based", "conditions": "Homo sapiens, A549, 72 h, read-out: IC50 (μM) A549", "procedure,_shortened": "as §1"}, "MDA-MB-231 cells [4]": {"test_system": "MDA-MB-231 cells", "experiment": "Intracellular ROS level", "assay_type": "cell-based, human"}, "GES-1 cells": {"test_system": "GES-1 cells", "experiment": "MTS cytotoxicity assay, normal GES-1 cells", "assay_type": "cell-based", "conditions": "Homo sapiens, GES1, 72 h, read-out: IC50 (μM) GES-1"}, "MDA-MB-231 cells [5]": {"test_system": "MDA-MB-231 cells", "experiment": "Mitochondrial membrane potential assay", "assay_type": "cell-based, human", "conditions": "72 h, control 3.9%", "procedure,_shortened": "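Mitochondrial membrane potential measured by flow cytometry in MDA-MB-231 cells after 72 h with test compound at 2.5, 5 or 10 μM, against an untreated control. Red and green fluorescent populations were quantified. The green-fluorescent fraction was taken as cells with collapsed ΔΨm.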"}, "RPMI-8226 cells": {"test_system": "RPMI-8226 cells", "experiment": "MTS cytotoxicity assay, RPMI-8226", "assay_type": "cell-based", "conditions": "Homo sapiens, RPMI-8226, 72 h, read-out: IC50 (μM) RPMI-8226", "procedure,_shortened": "as §1"}, "MDA-MB-231 cells [6]": {"test_system": "MDA-MB-231 cells", "experiment": "Western blot of apoptosis related proteins", "assay_type": "cell-based, human", "conditions": "2.5, 5 and 10 μM, 72 h, vs control", "procedure,_shortened": "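Western blot on lysates of MDA-MB-231 cells treated for 72 h with test compound at 2.5, 5 and 10 μM, compared with untreated control. Proteins probed: Bcl-2, Bax, cytochrome C and caspase-3. β-actin served as internal reference, and band levels were analysed statistically.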"}}}
{"molecule": "CC12CCC(c3c(-c4ccc(Cl)cc4)nc(N)nc31)C2(C)C", "note": "(stereo not drawn) [Compound 3f, 4-(4-Chlorophenyl)-8,9,9-trimethyl-5,6,7,8-tetrahydro-5,8-methanoquinazolin-2-amine]", "values": [{"measurement": "percentage of cells in G0/G1 phase", "setting": "MDA-MB-231 cells [1]; 2.5 μM", "result": 64.89, "unit": "%"}, {"measurement": "percentage of cells in G0/G1 phase", "setting": "MDA-MB-231 cells [1]; 5 μM", "result": 78.02, "unit": "%"}, {"measurement": "percentage of cells in G0/G1 phase", "setting": "MDA-MB-231 cells [1]; 10 μM", "result": 81.72, "unit": "%"}, {"measurement": "Apoptosis rate (%) (total early and late)", "setting": "MDA-MB-231 cells [2]; 2.5 μM", "result": 9.47, "unit": "%"}, {"measurement": "Apoptosis rate (%) (total early and late)", "setting": "MDA-MB-231 cells [2]; 10 μM", "result": 57.9, "unit": "%"}, {"measurement": "IC50", "setting": "MDA-MB-231 cells [3]", "result": "5 ± 0.14", "unit": "µM"}, {"measurement": "IC50", "setting": "A549 cells", "result": "7.65 ± 0.21", "unit": "µM"}, {"measurement": "level of ROS (DCFH-DA positive cells)", "setting": "MDA-MB-231 cells [4]; 10.0 μM, 72 h, control 5.13%", "result": 63.4, "unit": "%"}, {"measurement": "increase of ROS level in comparison to the control group", "setting": "MDA-MB-231 cells [4]; 10 μM, 63.4% vs control 5.13%", "result": "~12", "unit": "times"}, {"measurement": "IC50", "setting": "GES-1 cells", "result": "> 50", "unit": "µM"}, {"measurement": "Percentage (%) green fluorescence (cells with a collapsed ΔΨm)", "setting": "MDA-MB-231 cells [5]; 2.5 μM", "result": 10.4, "unit": "%"}, {"measurement": "Percentage (%) green fluorescence (cells with a collapsed ΔΨm)", "setting": "MDA-MB-231 cells [5]; 5 μM", "result": 33.6, "unit": "%"}, {"measurement": "Percentage (%) green fluorescence (cells with a collapsed ΔΨm)", "setting": "MDA-MB-231 cells [5]; 10 μM", "result": 53.2, "unit": "%"}, {"measurement": "IC50", "setting": "RPMI-8226 cells", "result": "8.64 ± 0.24", "unit": "µM"}, {"measurement": "expression of anti-apoptosis protein Bcl-2", "setting": "MDA-MB-231 cells [6]", "result": "downregulated dose-dependently"}, {"measurement": "expression of caspase-3", "setting": "MDA-MB-231 cells [6]", "result": "upregulation"}, {"measurement": "expression of cytochrome C", "setting": "MDA-MB-231 cells [6]", "result": "upregulation"}, {"measurement": "expression of pro-apoptotic protein Bax", "setting": "MDA-MB-231 cells [6]", "result": "up-regulated"}]}
